Fold change (FC) and inhibition data for 19 molecules are collected here from ChEMBL document CHEMBL2417436, “Synthesis and biological effects of novel 2-amino-3-(4-chlorobenzoyl)-4-substituted thiophenes as allosteric enhancers of the A1 adenosine receptor” (Eur J Med Chem, 2013).

The target in experiment [1] is T1, Adenosine receptor A1 (Homo sapiens) (UniProt P30542).
T1 sequence (whole entry): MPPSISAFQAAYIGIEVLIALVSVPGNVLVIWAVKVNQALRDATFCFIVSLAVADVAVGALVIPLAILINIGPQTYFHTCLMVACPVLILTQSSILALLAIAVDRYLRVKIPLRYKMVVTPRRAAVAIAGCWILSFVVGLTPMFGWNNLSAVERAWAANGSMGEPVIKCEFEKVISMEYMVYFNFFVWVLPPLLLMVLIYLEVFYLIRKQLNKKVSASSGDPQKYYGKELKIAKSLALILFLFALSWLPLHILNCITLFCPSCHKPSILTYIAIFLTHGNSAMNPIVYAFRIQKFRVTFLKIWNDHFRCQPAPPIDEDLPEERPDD
Description: Allosteric enhancement of human adenosine A1 receptor expressed in CHO cells assessed as increase of CCPA Ki at 10 uM after 90 mins by [3H]DPCPX radioligand binding assay. Format: cell-based. The method, boiled down: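 hA1CHO membranes (50 mM Tris-HCl, pH 7.4, adenosine deaminase-treated). [3H]DPCPX 1 nM competed by CCPA (0.01 nM–1 μM) with or without test compound at 10 μM. Triplicate, 90 min at 25 °C. Nonspecific binding taken with 1 μM DPCPX. Filtration, then scintillation counting. Ki by Cheng–Prusoff. Shift = Ki(CCPA)/Ki(CCPA+enhancer). Mean ± SEM, n=3.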

In experiment [2] the target is T1, Adenosine receptor A1 (Homo sapiens). Nature of the experiment: Allosteric enhancement of human adenosine A1 receptor expressed in CHO cells assessed as inhibition of CCPA-induced cAMP production at 100 nM after 10 mins. Format: functional, cell-based. In short, it runs like this: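 Intact hA1CHO cells (10⁶/mL) in phosphate buffer with adenosine deaminase 1.0 IU/mL and Ro 20-1724 0.5 mM, preincubated 10 min at 37 °C. Compound 100 nM plus CCPA 1 pM added for 10 min, then forskolin 1 μM for 5 min. Stopped with cold 6% TCA, ether-extracted. cAMP measured by [3H]-cAMP competition with adrenal binding protein (4 °C, 150 min). pmol/10⁶ cells, mean ± SEM of three.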

Experiment [3] shares this target. Nature of the experiment: Allosteric enhancement of human adenosine A1 receptor expressed in CHO cells assessed as inhibition of forskolin-induced cAMP production at 10 uM after 10 mins. Format: functional, cell-based. The method, boiled down: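 Whole hA1CHO cells (10⁶/mL) preincubated 10 min at 37 °C in phosphate buffer with adenosine deaminase (1.0 IU/mL) and Ro 20-1724 (0.5 mM). Compound alone at 10 μM for a further 10 min; forskolin 1 μM for 5 min. TCA stop, ether extraction, cAMP by [3H]-cAMP protein-binding competition assay. Expressed as pmol/10⁶ cells; mean ± SEM, three experiments.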
In general terms: Changes in cAMP serve as a functional read-out for many G protein-coupled receptors.

Experiment [4] addresses T2, Adenosine receptor A3 (Homo sapiens) (UniProt P0DMS8).
T2 sequence (whole entry): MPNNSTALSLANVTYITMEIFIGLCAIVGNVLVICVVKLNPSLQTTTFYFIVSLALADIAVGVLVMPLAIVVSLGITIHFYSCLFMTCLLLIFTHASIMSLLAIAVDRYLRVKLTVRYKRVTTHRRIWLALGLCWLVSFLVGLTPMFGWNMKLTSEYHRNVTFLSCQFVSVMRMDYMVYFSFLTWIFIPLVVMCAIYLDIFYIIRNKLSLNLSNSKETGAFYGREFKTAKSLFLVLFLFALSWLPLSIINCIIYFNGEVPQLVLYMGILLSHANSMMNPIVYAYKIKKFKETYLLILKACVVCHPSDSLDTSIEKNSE
Description: Displacement of [3H]MRE-3008-F20 from human adenosine A3 receptor expressed in CHO cells at 10 uM after 120 mins by scintillation counting. A general note: In a radioligand displacement assay an active substance lowers the binding of a labelled ligand.

For experiment [5], the target named is T1, Adenosine receptor A1 (Homo sapiens). Nature of the experiment: Displacement of [3H]DPCPX from human adenosine A1 receptor expressed in CHO cells at 10 uM after 120 mins by scintillation counting.
The target of experiment [6] is Adenosine receptor A2a (Homo sapiens) (UniProt P29274). Nature of the experiment: Displacement of [3H]ZM 241385 from human adenosine A2A receptor expressed in CHO cells at 10 uM after 60 mins by scintillation counting. It counts as cell-based. The method, boiled down: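 hA2ACHO membranes in 50 mM Tris HCl, 10 mM MgCl2, pH 7.4, 4 °C for 60 min. [3H]ZM 241385 given as 1 nM in methods and 2 nM in table footnote. Compound at 10 μM from 100-fold DMSO stock, 1% DMSO final. Nonspecific binding with 1 μM ZM 241385. Filtration and scintillation counting. Percent inhibition of control specific binding, ±SEM, n=3.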

Experiment [7] deals with T1, Adenosine receptor A1 (Homo sapiens). Nature of the experiment: Allosteric enhancement of human adenosine A1 receptor expressed in CHO cells assessed as increase of [3H]CCPA Bmax at 10 uM after 90 mins. It counts as cell-based. In short, it runs like this:
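Saturation of [3H]CCPA (0.05–20 nM) on hA1CHO membranes in 50 mM Tris-HCl, pH 7.4, with or without compound at final 10 μM. Triplicate, 25 °C, 90 min. Nonspecific binding defined with 1 μM R-PIA. Filter-bound radioactivity counted. KD and Bmax fitted by weighted nonlinear least squares; Bmax shift versus control. Mean ± SEM, n=3.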

The structures appear in SMILES notation.

Adenosine receptor A2a (Homo sapiens), sequence (P29274 whole entry): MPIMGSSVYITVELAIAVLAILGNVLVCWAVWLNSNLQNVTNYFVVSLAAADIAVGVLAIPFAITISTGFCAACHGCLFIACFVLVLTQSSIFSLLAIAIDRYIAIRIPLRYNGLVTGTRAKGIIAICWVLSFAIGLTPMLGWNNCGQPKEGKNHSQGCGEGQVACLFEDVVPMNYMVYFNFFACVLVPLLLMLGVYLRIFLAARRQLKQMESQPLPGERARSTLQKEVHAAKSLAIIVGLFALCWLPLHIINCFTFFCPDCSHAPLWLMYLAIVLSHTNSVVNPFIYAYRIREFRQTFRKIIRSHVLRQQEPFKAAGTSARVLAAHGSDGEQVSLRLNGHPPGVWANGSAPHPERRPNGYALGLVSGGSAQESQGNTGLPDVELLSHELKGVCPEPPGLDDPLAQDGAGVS

In the case of `CCN(CC)Cc1csc(N)c1C(=O)c1ccc(Cl)cc1`, the fold change (FC) in experiment [1] and in experiment [7] was 1 throughout. The inhibition (commonly the share of the control response that was lost under treatment) in experiment [2] is 12%; in experiment [3] it was 5%; in experiment [4], 2%; in experiment [5], 0%; in experiment [6], 1%.
Take `Nc1scc(CN2CCN3c4ccccc4CC3C2)c1C(=O)c1ccc(Cl)cc1` (stereo not drawn): the figures for the fold change (FC) in experiment [1] and in experiment [7] were 7.6 and 8.1, respectively. The inhibition was 72% in experiment [2]; 71% in experiment [3]; 5% in experiment [4]; 0% in experiment [5]; 3% in experiment [6].
In the case of `Cc1cccc2c1OC1(CCN(Cc3csc(N)c3C(=O)c3ccc(Cl)cc3)CC1)O2`, the values for the fold change (FC) in experiment [1] and in experiment [7] were 4.9 and 5, respectively. Also, the inhibition in experiment [2] was found to be 47%; in experiment [3] it was 46%; in experiment [4], 5%; in experiment [5], 2%; in experiment [6] it was 1%.
Take `C=CCN(CC=C)Cc1c(Br)sc(N)c1C(=O)c1ccc(Cl)cc1`: the fold change (FC) in experiment [1] and in experiment [7] was 1.2 in each case. Also, the inhibition was 13% in experiment [2]; 8% in experiment [3]; 8% in experiment [4]; 6% in experiment [5]; 1% in experiment [6].
`CC(C)N(Cc1c(-c2ccccc2)sc(N)c1C(=O)c1ccc(Cl)cc1)C(C)C`: the figures for the fold change (FC) in experiment [1] and in experiment [7] were 1.3 and 1.2, respectively. Also, the inhibition is 12% in experiment [2]; 9% in experiment [3]; 11% in experiment [4]; 5% in experiment [5]; 6% in experiment [6].
As for `Nc1scc(COc2ccccc2)c1C(=O)c1ccc(Cl)cc1`, the fold change (FC) in experiment [1] is 1.2; in experiment [7], 1.3. In addition, the inhibition is 11% in experiment [2]; 9% in experiment [3]; 2% in experiment [4]; 1% in experiment [5]; 0% in experiment [6].
For the molecule `Nc1sc(-c2ccccc2)c(CN2CCCCC2)c1C(=O)c1ccc(Cl)cc1`, the fold change (FC) in experiment [1] is 2.7; in experiment [7], 2.9. In addition, the inhibition in experiment [2] was determined as 22%; in experiment [3], 24%; in experiment [4] it was 7%; in experiment [5], 1%; in experiment [6] it was 1%.
Regarding `Cc1ccc2c(c1)OC1(CCN(Cc3csc(N)c3C(=O)c3ccc(Cl)cc3)CC1)O2`, the figures for the fold change (FC) in experiment [1] and in experiment [7] were 4.2 and 5.1, respectively. Further, the inhibition in experiment [2] was determined as 45%; in experiment [3], 48%; in experiment [4], 6%; in experiment [5] it was 0%; in experiment [6], 3%.
For `Nc1scc(CN2CCn3c(cc4cc(Cl)ccc43)C2)c1C(=O)c1ccc(Cl)cc1`, the fold change (FC) was 6.9 in experiment [1] and 7.4 in experiment [7]. Also, the inhibition in experiment [2] worked out at 60%; in experiment [3], 64%; in experiment [4], 4%; in experiment [5], 4%; in experiment [6] it was 0%.
In the case of `Nc1scc(CN2CCC3(CC2)Oc2ccccc2O3)c1C(=O)c1ccc(Cl)cc1`, the fold change (FC) came to 4.7 in experiment [1] and 5.1 in experiment [7]. The inhibition turned out to be 43% in experiment [2]; 45% in experiment [3]; 5% in experiment [4]; 1% in experiment [5]; 1% in experiment [6].
Turning to `CN(C)Cc1c(-c2ccccc2)sc(N)c1C(=O)c1ccc(Cl)cc1`, the fold change (FC) in experiment [1] is 1; in experiment [7], 1.1. The inhibition is 10% in experiment [2]; 6% in experiment [3]; 2% in experiment [4]; 1% in experiment [5]; 1% in experiment [6].
Consider `Cn1c2c(c3ccccc31)CN(Cc1csc(N)c1C(=O)c1ccc(Cl)cc1)CC2`, for which the fold change (FC) is 2.9 in experiment [1] and 3.1 in experiment [7]. Besides, the inhibition in experiment [2] came to 27%; in experiment [3], 28%; in experiment [4], 2%; in experiment [5], 2%; in experiment [6] it was 1%.
In the case of `CCCN(CCC)Cc1csc(N)c1C(=O)c1ccc(Cl)cc1`, the fold change (FC) in experiment [1] was 1.1; in experiment [7], 1.2. In addition, the inhibition in experiment [2] is 10%; in experiment [3] it was 9%; in experiment [4], 5%; in experiment [5], 4%; in experiment [6], 0%.
With `CN(Cc1csc(N)c1C(=O)c1ccc(Cl)cc1)c1ccc(Cl)cc1`, the values for the fold change (FC) in experiment [1] and in experiment [7] were 2.2 and 2.5, respectively. Besides, the inhibition is 21% in experiment [2]; 22% in experiment [3]; 12% in experiment [4]; 8% in experiment [5]; 0% in experiment [6].
On to `CCCN(CCC)Cc1c(-c2ccccc2)sc(N)c1C(=O)c1ccc(Cl)cc1`, for which the fold change (FC) was 2.5 in experiment [1] and 3.1 in experiment [7]. Moreover, the inhibition in experiment [2] was 29%; in experiment [3], 28%; in experiment [4], 11%; in experiment [5], 1%; in experiment [6], 1%.
`C=CCN(CC=C)Cc1c(-c2ccccc2)sc(N)c1C(=O)c1ccc(Cl)cc1`: the fold change (FC) in experiment [1] was found to be 3.9; in experiment [7] it was 4.2. The inhibition came out at 34% in experiment [2]; 36% in experiment [3]; 5% in experiment [4]; 3% in experiment [5]; 1% in experiment [6].
For `Nc1scc(CN2CCc3ccccc3C2)c1C(=O)c1ccc(Cl)cc1`, the values for the fold change (FC) in experiment [1] and in experiment [7] were 4.1 and 4.6, respectively. Besides, the inhibition was 43% in experiment [2]; 41% in experiment [3]; 1% in experiment [4]; 0% in experiment [5]; 3% in experiment [6].
Consider `Nc1scc(CN2CCn3c(cc4ccccc43)C2)c1C(=O)c1ccc(Cl)cc1`, for which the fold change (FC) in experiment [1] turned out to be 6.6; in experiment [7], 7.5. Further, the inhibition in experiment [2] was found to be 62%; in experiment [3] it was 66%; in experiment [4] it was 3%; in experiment [5], 3%; in experiment [6] it was 0%.
Consider `Nc1scc(CSc2ccccc2)c1C(=O)c1ccc(Cl)cc1`, for which the values for the fold change (FC) in experiment [1] and in experiment [7] were 2 and 2.2, respectively. For the same molecule, the inhibition stood at 21% in experiment [2]; 18% in experiment [3]; 5% in experiment [4]; 1% in experiment [5]; 1% in experiment [6].
